The record followed here is ChEMBL document CHEMBL1134085, “Discovery of potent and selective phenylalanine derived CCR3 antagonists. Part 1” (Bioorg Med Chem Lett, 2001).

SMILES strings stand for the structures. Values joined by “and” are separate entries in the source; they are usually repeats but may differ in a detail not shown here. Equal values may be shown once. Where a SMILES comes first, the peptide text is derived from it. The star is where a group is joined. Cbz = O=C(OCc1ccccc1)*

One assay addresses T1, C-C chemokine receptor type 3 (Homo sapiens, UniProt P51677).
T1 sequence (P51677 whole entry): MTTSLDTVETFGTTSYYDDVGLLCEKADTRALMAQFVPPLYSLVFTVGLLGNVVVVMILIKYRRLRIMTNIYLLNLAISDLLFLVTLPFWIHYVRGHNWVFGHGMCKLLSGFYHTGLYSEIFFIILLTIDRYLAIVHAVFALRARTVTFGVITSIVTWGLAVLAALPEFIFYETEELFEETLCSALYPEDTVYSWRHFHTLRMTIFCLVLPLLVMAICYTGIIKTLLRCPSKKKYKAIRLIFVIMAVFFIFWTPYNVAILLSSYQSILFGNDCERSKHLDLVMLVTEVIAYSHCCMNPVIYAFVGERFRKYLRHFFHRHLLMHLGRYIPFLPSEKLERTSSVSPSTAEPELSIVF
Put plainly: […] activity against C-C chemokine receptor type 3 by displacing [125I]-MCP-4 radioligand, using CCR3 binding assay.
The compound `COC(=O)[C@H](Cc1ccc([N+](=O)[O-])cc1)NC(=O)c1cccc2ccccc12` yielded an IC50 of 7 nM.

A further assay addresses T1, C-C chemokine receptor type 3. The experiment in a line: Inhibitory activity against human eosinophil C-C chemokine receptor type 3 using [125I]- human eotaxin as the radioligand. The method in brief: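 Competition binding on CCR3 from purified human eosinophils as receptor source, with [125I]human eotaxin as radioligand; IC50 taken as displacement of radioligand binding.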
`O=C(N[C@@H](Cc1ccc([N+](=O)[O-])cc1)C(=O)NCc1ccccc1)c1cccc2ccccc12` displayed an IC50 of 4000 nM.
`CCOC(=O)[C@H](Cc1ccc([N+](=O)[O-])cc1)NC(=O)c1ccccc1` yielded an IC50 of 49 nM.
With `CCOC(=O)[C@H](Cc1ccc([N+](=O)[O-])cc1)NC(=O)c1ccc(C)cc1C`, the IC50 is 3 nM.
On the same count and under the same terms, for `CCOC(=O)[C@H](Cc1ccc(O)cc1)NC(=O)c1cccc2ccccc12` the value was 80 nM; for `CCOC(=O)[C@H](Cc1cc(I)c(O)c(I)c1)NC(=O)c1ccccc1`, 535 nM; for `CCOC(=O)[C@H](Cc1ccc(O)cc1)NC(=O)Nc1ccccc1`, over 33000 nM.
`CCOC(=O)[C@H](Cc1ccc([N+](=O)[O-])cc1)NC(=O)c1cccc2ccccc12` yielded an IC50 of 8 nM.
Still for that read-out and setting: next, `CCOC(=O)[C@H](Cc1ccc(O)cc1)NC(=O)c1ccccn1`: 1700 nM; `CCOC(=O)[C@@H](NC(=O)c1ccccc1)c1ccccc1`: over 20000 nM; `CCOC(=O)[C@H](CCc1ccccc1)NC(=O)c1ccccc1`: 5950 nM.
For `O=C(N[C@@H](Cc1ccc([N+](=O)[O-])cc1)C(=O)OCc1ccccc1)c1cccc2ccccc12`, the IC50 was determined as 18 nM.
Take `CN(C)C(=O)[C@H](Cc1ccc([N+](=O)[O-])cc1)NC(=O)c1cccc2ccccc12`: the IC50 is over 33000 nM.
For `CCOC(=O)[C@H](C)NC(=O)c1ccccc1`, the IC50 came out at 9000 nM.
Consider `CCCC(=O)[C@H](Cc1ccc([N+](=O)[O-])cc1)NC(=O)c1cccc2ccccc12`, for which the IC50 was over 33000 nM.
Compound `COC(=O)[C@H](Cc1ccc([N+](=O)[O-])cc1)NC(=O)c1cccc2ccccc12` yielded a half-maximal inhibitory concentration (IC50) of 5 nM.
As to `CCOC(=O)[C@H](Cc1ccc(O)cc1)NC(=O)c1ccccc1`, the IC50 is 383 nM.
In turn, `CCOC(=O)[C@H](Cc1ccc(O)cc1)NC(=O)Cc1ccccc1` yielded an IC50 of 2600 nM.
`CC(C)OC(=O)[C@H](Cc1ccc([N+](=O)[O-])cc1)NC(=O)c1cccc2ccccc12` displayed an IC50 of 21 nM.
Compound `CCOC(=O)[C@@H](Cc1ccc(O)cc1)NC(=O)c1ccccc1` yielded an IC50 of over 50000 nM.
Same read-out and setting: next, `CCOC(=O)[C@H](Cc1ccccc1)NC(=O)c1ccccc1`: 190 nM.
Still for that read-out and setting: for `CCOC(=O)[C@H](Cc1c[nH]c2ccccc12)NC(=O)c1ccccc1` the value was 325 nM; for `CCOC(=O)[C@H](Cc1ccc(O)cc1)NS(=O)(=O)c1ccc(C)cc1`, 16000 nM; for `CC(C)(C)OC(=O)[C@H](Cc1ccc([N+](=O)[O-])cc1)NC(=O)c1cccc2ccccc12`, 57 nM.
As for `CCOC(=O)[C@H](Cc1ccc(O)cc1)NC(=O)[C@H](CC(N)=O)NC(=O)OCc1ccccc1` (Cbz-Asn-Tyr-OEt), the IC50 is over 25000 nM.
On the same count and under the same terms, for `CCOC(=O)[C@H](Cc1ccc(O)cc1)NC(=O)[C@H](CCC(N)=O)NC(=O)OCc1ccccc1` (Cbz-Gln-Tyr-OEt) the value was over 25000 nM.
Turning to `CCOC(=O)[C@H](Cc1ccc(O)cc1)NC(=O)[C@H](Cc1ccccc1)NC(=O)OCc1ccccc1` (Cbz-Phe-Tyr-OEt), the IC50 turned out to be 6250 nM.
Compound `CCOC(=O)[C@H](Cc1ccc(O)cc1)NC(=O)[C@H](CO)NC(=O)OCc1ccccc1` (Cbz-Ser-Tyr-OEt) came in with a 50% inhibitory concentration (IC50) of over 25000 nM.

For a further assay the target is unchanged. Put plainly: […] activity against C-C chemokine receptor type 3 by displacing Eotaxin-2 radioligand, using [Ca2+] mobilization assay. Format: functional. The method in brief:
(§1)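 Functional antagonism was tested in RBL-2H3 cells expressing CCR3. Cells were challenged with eotaxin or eotaxin-2, and the resulting rise in intracellular Ca2+ was measured. Inhibition of this calcium mobilization is reported as an IC50 in nM.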
Consider `COC(=O)[C@H](Cc1ccc([N+](=O)[O-])cc1)NC(=O)c1cccc2ccccc12`, for which the IC50 was 35 nM and 20 nM.

A further assay shares this target. The experiment in a line: […] against C-C chemokine receptor type 3 by displacing Eotaxin radioligand, using [Ca2+] mobilization assay. Format: functional. An outline of the steps: as §1
In turn, `COC(=O)[C@H](Cc1ccc([N+](=O)[O-])cc1)NC(=O)c1cccc2ccccc12` had an IC50 of 38 nM.
